Data published in ChEMBL document CHEMBL3112538, “Novel spirooxindole-pyrrolidine compounds: synthesis, anticancer and molecular docking studies” (2014).
Activity calls are given as the source filed them. No cut-off for these calls is given here.

Columns and labels:
A549 [1] = assay: Cytotoxicity against human A549 cells at 50 ug/ml by MTT assay; type: functional
Procedure, shortened: (§1)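 A549 cells (NCIS Pune) grown in DMEM with 10% FBS, 2 mM L-glutamine, penicillin/streptomycin, pH 7.2. 5 × 10^5 cells were seeded with compound at 100, 50 or 25 per mL and kept at 37 °C, 5% CO2. MTT (1 mg/mL, 4 h) was added, formazan dissolved in DMSO and read at 540 nm. IC50 is the mean of three replicate experiments; Duncan test at P = 0.05.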

A549 [2] = assay: Cytotoxicity against human A549 cells at 25 ug/ml by MTT assay; type: functional; procedure, shortened: as §1
A549 [3] = assay: Cytotoxicity against human A549 cells by MTT assay; type: functional, cell-based; procedure, shortened: as §1
A549 [4] = assay: Cytotoxicity against human A549 cells at 100 ug/ml by MTT assay; type: functional; procedure, shortened: as §1
A549 [5] = assay: Cytotoxicity against human A549 cells assessed as growth inhibition at 25 ug/ml after 24 hrs by agarose gel electrophoresis; type: functional, cell-based
Procedure, shortened: (§2)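 A549 cells were exposed to compound for 24 h. 1 × 10^6 cells were pelleted, PBS-washed and lysed at 4 °C for 15 min in 10 mM Tris-HCl pH 7.4 with 10 mM EDTA and 0.5% Triton X-100. Supernatant was treated with proteinase K (60 °C, 60 min) then RNase A (37 °C, 60 min). DNA was isopropanol/NaCl precipitated overnight and run on a 2% agarose gel.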

A549 [6] = assay: Induction of apoptosis in human A549 cells assessed as DNA fragmentation at 25 ug/ml after 24 hrs by agarose gel electrophoresis; type: functional, cell-based; procedure, shortened: as §2
A549 [7] = assay: Induction of apoptosis in human A549 cells at 25 ug/ml after 24 hrs by propidium iodide/FITC staining-based confocal laser scanning microscopy; type: functional, cell-based
Procedure, shortened: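 Cells were exposed to compound or untreated for 24 h, washed twice in 0.01 M PBS and suspended in binding buffer. They were stained with FITC and PI for 30 min at 4 °C in the dark, pelleted and smeared. Fluorescence was viewed at once by confocal laser scanning microscopy at 400× magnification.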

SMILES | inhibition at 50 µg/mL (A549 [1]) [%] | inhibition at 25 µg/mL (A549 [2]) [%] | Activity (A549 [3]) | inhibition at 100 µg/mL (A549 [4]) [%] | growth inhibition (GI) (A549 [5]) | Activity (A549 [6]) | Activity (A549 [7])
N#C[C@@]1(C(=O)c2c[nH]c3ccccc23)[C@@H](c2ncc[nH]2)C2CSCN2[C@]12C(=O)Nc1ccc(F)cc12 (some centres undefined) | 33.5 | 15.5 | Dose-dependent effect | 66.2 | – | – | –
N#C[C@@]1(C(=O)c2c[nH]c3ccccc23)[C@@H](c2ncc[nH]2)C2CSCN2[C@]12C(=O)Nc1ccc(Cl)cc12 (some centres undefined) | 13.4 | 6 | Dose-dependent effect | 24 | – | – | –
COc1ccc2[nH]cc(C(=O)[C@]3(C#N)[C@@H](c4ncc[nH]4)CN(C)[C@]34C(=O)Nc3ccc(Cl)cc34)c2c1 | 15.2 | 4.7 | Dose-dependent effect | 23 | – | – | –
COc1ccc2[nH]cc(C(=O)[C@]3(C#N)[C@@H](c4ncc[nH]4)CN(C)[C@]34C(=O)Nc3ccc([N+](=O)[O-])cc34)c2c1 | 4.3 | 3 | Dose-dependent effect | 6.8 | – | – | –
N#C[C@@]1(C(=O)c2c[nH]c3ccccc23)[C@@H](c2ncc[nH]2)C2CSCN2[C@]12C(=O)Nc1ccccc12 (some centres undefined) | 79.3 | 59.9 | Dose-dependent effect | 85.6 | Active | Active | –
CN1C(=O)[C@@]2(c3ccccc31)N1CSCC1[C@H](c1ncc[nH]1)[C@@]2(C#N)C(=O)c1c[nH]c2ccccc12 (some centres undefined) | 75.1 | 64.8 | Dose-dependent effect | 87.8 | Active | Active | Active
CN1C[C@H](c2ncc[nH]2)[C@@](C#N)(C(=O)c2c[nH]c3ccccc23)[C@@]12C(=O)Nc1ccc(Br)cc12 | 9.8 | 4.4 | Dose-dependent effect | 34.2 | – | – | –
N#C[C@@]1(C(=O)c2c[nH]c3ccccc23)[C@@H](c2ncc[nH]2)C2CSCN2[C@]12C(=O)Nc1ccc([N+](=O)[O-])cc12 (some centres undefined) | 63.4 | 28 | Dose-dependent effect | 76.8 | – | – | –
COc1ccc2[nH]cc(C(=O)[C@]3(C#N)[C@@H](c4ncc[nH]4)C4CSCN4[C@]34C(=O)Nc3ccc([N+](=O)[O-])cc34)c2c1 (some centres undefined) | 5.1 | 3.3 | Dose-dependent effect | 9 | – | – | –
CN1C[C@H](c2ncc[nH]2)[C@@](C#N)(C(=O)c2c[nH]c3ccccc23)[C@@]12C(=O)Nc1ccc(F)cc12 | 9 | 4.5 | Dose-dependent effect | 22.2 | – | – | –
COc1ccc2[nH]cc(C(=O)[C@]3(C#N)[C@@H](c4ncc[nH]4)CN(C)[C@]34C(=O)N(C)c3ccccc34)c2c1 | 79.2 | 66.3 | Dose-dependent effect | 85 | – | – | –
COc1ccc2[nH]cc(C(=O)[C@]3(C#N)[C@@H](c4ncc[nH]4)C4CSCN4[C@]34C(=O)Nc3ccc(Br)cc34)c2c1 (some centres undefined) | 68.4 | 36.2 | Dose-dependent effect | 82.7 | – | – | –
N#C[C@@]1(C(=O)c2c[nH]c3ccccc23)[C@@H](c2ncc[nH]2)C2CSCN2[C@]12C(=O)Nc1ccc(Br)cc12 (some centres undefined) | 9 | 5.1 | Dose-dependent effect | 15.6 | – | – | –
COc1ccc2[nH]cc(C(=O)[C@]3(C#N)[C@@H](c4ncc[nH]4)CN(C)[C@]34C(=O)Nc3ccccc34)c2c1 | 74.4 | 62.8 | Dose-dependent effect | 83 | – | – | –
N#C[C@@]1(C(=O)c2c[nH]c3ccccc23)[C@@H](c2ncc[nH]2)C2CSCN2[C@]12C(=O)Nc1ccc(I)cc12 (some centres undefined) | 56.3 | 24.5 | Dose-dependent effect | 69 | – | – | –
COc1ccc2[nH]cc(C(=O)[C@]3(C#N)[C@@H](c4ncc[nH]4)C4CSCN4[C@]34C(=O)Nc3ccc(Cl)cc34)c2c1 (some centres undefined) | 72.1 | 55.2 | Dose-dependent effect | 81.8 | Active | Active | –
COc1ccc2[nH]cc(C(=O)[C@]3(C#N)[C@@H](c4ncc[nH]4)C4CSCN4[C@]34C(=O)Nc3ccc(F)cc34)c2c1 (some centres undefined) | 31.1 | 15.7 | Dose-dependent effect | 56.2 | – | – | –
Cc1ccc2c(c1)[C@]1(C(=O)N2)N2CSCC2[C@H](c2ncc[nH]2)[C@@]1(C#N)C(=O)c1c[nH]c2ccccc12 (some centres undefined) | 75.8 | 66.3 | Dose-dependent effect | 84.3 | Active | Active | –
Cc1ccc2c(c1)[C@]1(C(=O)N2)N(C)C[C@H](c2ncc[nH]2)[C@@]1(C#N)C(=O)c1c[nH]c2ccccc12 | 53.5 | 26.7 | Dose-dependent effect | 77.3 | Active | Active | –
COc1ccc2[nH]cc(C(=O)[C@]3(C#N)[C@@H](c4ncc[nH]4)C4CSCN4[C@]34C(=O)N(C)c3ccccc34)c2c1 (some centres undefined) | 68.5 | 52.9 | Dose-dependent effect | 80.1 | – | – | –
COc1ccc2[nH]cc(C(=O)[C@]3(C#N)[C@@H](c4ncc[nH]4)CN(C)[C@]34C(=O)Nc3ccc(I)cc34)c2c1 | 22.2 | 3.7 | Dose-dependent effect | 50.2 | – | – | –
CN1C[C@H](c2ncc[nH]2)[C@@](C#N)(C(=O)c2c[nH]c3ccccc23)[C@@]12C(=O)Nc1ccccc12 | 6.3 | 3.1 | Dose-dependent effect | 23.2 | – | – | –
CN1C[C@H](c2ncc[nH]2)[C@@](C#N)(C(=O)c2c[nH]c3ccccc23)[C@@]12C(=O)Nc1ccc(Cl)cc12 | 30.9 | 6.9 | Dose-dependent effect | 51.5 | – | – | –
CN1C(=O)[C@@]2(c3ccccc31)N(C)C[C@H](c1ncc[nH]1)[C@@]2(C#N)C(=O)c1c[nH]c2ccccc12 | 4.3 | 3.3 | Dose-dependent effect | 7.4 | – | – | –
COc1ccc2[nH]cc(C(=O)[C@]3(C#N)[C@@H](c4ncc[nH]4)CN(C)[C@]34C(=O)Nc3ccc(F)cc34)c2c1 | 35.6 | 9.9 | Dose-dependent effect | 66.2 | – | – | –
COc1ccc2[nH]cc(C(=O)[C@]3(C#N)[C@@H](c4ncc[nH]4)C4CSCN4[C@]34C(=O)Nc3ccccc34)c2c1 (some centres undefined) | 72.1 | 54.4 | Dose-dependent effect | 83.3 | Active | Active | –
COc1ccc2[nH]cc(C(=O)[C@]3(C#N)[C@@H](c4ncc[nH]4)CN(C)[C@]34C(=O)Nc3ccc(Br)cc34)c2c1 | 9.9 | 5.1 | Dose-dependent effect | 13.4 | – | – | –
CN1C[C@H](c2ncc[nH]2)[C@@](C#N)(C(=O)c2c[nH]c3ccccc23)[C@@]12C(=O)Nc1ccc([N+](=O)[O-])cc12 | 33.4 | 8.8 | Dose-dependent effect | 56.6 | – | – | –
CN1C[C@H](c2ncc[nH]2)[C@@](C#N)(C(=O)c2c[nH]c3ccccc23)[C@@]12C(=O)Nc1ccc(I)cc12 | 6.8 | 5.9 | Dose-dependent effect | 14.9 | – | – | –
